From paper PMC6935887 (Journal of Medicinal Chemistry, 2019)
Where “and” joins values, the source holds several entries; their conditions need not be identical. Equal values may be shown once.

Columns and labels:
[1] = target: T1, hCCR2 (Homo sapiens, UniProt P41597); assay: [3H]-CCR2-RA-[R] displacement binding assay on U2OS-CCR2b membranes; conditions: displacement of ∼6 nM [3H]-CCR2-RA-[R] from U2OS cells stably expressing CCR2, 25 °C
T1 sequence (P41597 1-360 isoform P41597-2): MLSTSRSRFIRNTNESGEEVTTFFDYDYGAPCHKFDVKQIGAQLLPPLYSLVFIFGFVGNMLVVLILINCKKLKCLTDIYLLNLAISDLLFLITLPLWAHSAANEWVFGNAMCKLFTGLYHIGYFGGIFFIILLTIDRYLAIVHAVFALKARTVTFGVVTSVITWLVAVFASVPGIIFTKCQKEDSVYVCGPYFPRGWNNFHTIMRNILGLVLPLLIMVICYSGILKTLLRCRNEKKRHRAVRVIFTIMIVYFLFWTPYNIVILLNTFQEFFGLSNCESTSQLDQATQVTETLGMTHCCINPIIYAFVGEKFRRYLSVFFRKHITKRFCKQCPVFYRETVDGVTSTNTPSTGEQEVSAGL
How it was run: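 U2OS-CCR2b membranes (15–20 μg protein) were incubated with ~6 nM [3H]-CCR2-RA-[R] and at least 6 competitor concentrations. Buffer: 50 mM Tris-HCl, 5 mM MgCl2, 0.1% CHAPS, pH 7.4. Incubation 2 h at 25 °C. Rapid GF/B filtration, ten washes with ice-cold buffer (0.05% CHAPS), scintillation counting. Mean ± SEM of ≥3 experiments in duplicate.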

[2] = target: hCCR5 (Homo sapiens, UniProt P51681); assay: Tango β-arrestin recruitment assay in U2OS-CCR5 cells; assay type: cell-based; conditions: inhibition of CCL3-induced β-arrestin recruitment in U2OS-CCR5
How it was run: (§1)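 Tango bla U2OS cells (human CCR2b or CCR5) were trypsinized and seeded at 10 000 cells/well in FreeStyle medium. Agonist mode: CCL2 or CCL3 for 16 h, 37 °C, 5% CO2. Antagonist mode: 30 min room-temperature preincubation with increasing compound (≤0.5% DMSO final), then 16 h with EC80 CCL2 (5 nM, CCR2) or CCL3 (14 nM, CCR5). LiveBLAzer-FRET B/G substrate 2 h; excitation 400 nm, 460/535 nm emission ratio.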

[3] = test system: CCR2; conditions: read-out: IC50 in CCR2 calcium flux assay; previously reported activity; cited from earlier work
[4] = target: T1, hCCR2; assay: Tango β-arrestin recruitment assay in U2OS-CCR2 cells; assay type: cell-based; conditions: inhibition of CCL2-induced β-arrestin recruitment in U2OS-CCR2
How it was run: as §1

hCCR5, sequence (P51681 whole entry): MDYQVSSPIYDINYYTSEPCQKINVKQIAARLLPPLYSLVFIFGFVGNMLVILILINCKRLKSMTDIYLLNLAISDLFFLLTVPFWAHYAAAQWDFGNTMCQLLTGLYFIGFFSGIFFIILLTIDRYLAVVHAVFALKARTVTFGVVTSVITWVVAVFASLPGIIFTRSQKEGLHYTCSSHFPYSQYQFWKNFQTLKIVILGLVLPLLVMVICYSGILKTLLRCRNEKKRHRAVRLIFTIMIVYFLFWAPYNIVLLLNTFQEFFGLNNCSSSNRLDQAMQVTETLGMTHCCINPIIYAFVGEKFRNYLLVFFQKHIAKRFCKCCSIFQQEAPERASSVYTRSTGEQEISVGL

SMILES: Nc1nc2[nH]c(C3CC3)c(Cc3cccc(Cl)c3)c(=O)n2n1 [Compound 8, 2-Amino-6-(3-chlorobenzyl)-5-cyclopropyl[1,2,4]triazolo[1,5-a]pyrimidin-7(4H)-one]
- pKi ± SEM [1]: 8.90 ± 0.04
- Hill slope (nH) [2]: −2.2 ± 0.3
- IC50 [3]: 16 nM and ~20 nM
- Hill slope (nH) [4]: −2.7
